Test results reported in ChEMBL document CHEMBL1121790, “Proposed dopaminergic pharmacophore of lergotrile, pergolide, and related ergot alkaloid derivatives” (1981).
Active and inactive are the calls of the source. The calls are words filed in the database; no cut-off is given here.

Experiments:
Felis catus [1] = assay: Compound was tested for inhibitory effect reversed by haloperidol (100 ug/kg) at […] in anaesthetized cat; Yes; format: functional, organism-based
Procedure, shortened: (§1)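 Cats anaesthetised with pentobarbital sodium (30 mg/kg, intrathorax); arterial pressure recorded from right femoral artery. Postganglionic cardioaccelerator nerve stimulated at 2 Hz, 5 ms pulses, supramaximal voltage, 20-30 s trains. After stable controls, compound given iv in doses spaced 0.48 log units; inhibition of stimulation-induced tachycardia measured. Haloperidol 100 μg iv at end, inhibition redetermined. ID50 by probit analysis.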

Felis catus [2] = assay: Compound was tested for percentage increase in mean arterial blood pressure at 100 mg/kg in anaesthetized cat; format: functional, Artery
Procedure, shortened: (§2)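 Pentobarbital sodium (30 mg/kg, intrathorax) anaesthetised cats; arterial pressure from right femoral artery via pressure transducer. Compound given iv, doses spaced 0.48 log units. Change in mean arterial pressure (increase, i.e. transient primary pressor phase, and decrease) and in resting heart rate expressed as % of resting control; resting pressure (mmHg) and heart rate (beats/min) also recorded.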

Felis catus [3] = assay: Compound was tested for percentage increase in mean arterial blood pressure at 300 mg/kg in anaesthetized cat; format: functional, Artery; procedure, shortened: as §2
Felis catus [4] = assay: Compound was tested for percentage increase in mean arterial blood pressure at 30 mg/kg in anaesthetized cat; format: functional, Artery; procedure, shortened: as §2
Felis catus [5] = assay: Compound was tested for neuronal inhibition of postganglionic cardio accelerator nerve stimulation in anaesthetized cat at 2 Hz frequency at 100 mg/kg; format: functional; settings: Heart; procedure, shortened: as §1
Felis catus [6] = assay: Compound was tested for neuronal inhibition of postganglionic cardio accelerator nerve stimulation in anaesthetized cat at 2 Hz frequency at 300 mg/kg; format: functional; settings: Heart; procedure, shortened: as §1
Felis catus [7] = assay: Compound was tested for neuronal inhibition of postganglionic cardio accelerator nerve stimulation in anaesthetized cat at 2 Hz frequency at 30 mg/kg; format: functional; settings: Heart; procedure, shortened: as §1
Felis catus [8] = assay: Compound was tested for percentage decrease in mean arterial blood pressure at 300 mg/kg in anaesthetized cat; format: functional, Artery; procedure, shortened: as §2
Felis catus [9] = assay: Compound was tested for percentage decrease in mean arterial blood pressure at 30 mg/kg in anaesthetized cat; format: functional, Artery; procedure, shortened: as §2
Felis catus [10] = assay: Potency relative to apomorphine at […] in anaesthetized cat; 0.07-0.33; format: functional
Felis catus [11] = assay: Compound was tested for percentage decrease in heart rate at […] in anaesthetized cat (resting heart rate (beats/min)); format: functional; procedure, shortened: as §2
Felis catus [12] = assay: Compound was tested for percentage decrease in heart rate at 300 mg/kg in anaesthetized cat; format: functional; procedure, shortened: as §2
Felis catus [13] = assay: Compound was tested for percentage decrease in heart rate at 30 mg/kg in anaesthetized cat; format: functional; procedure, shortened: as §2
Felis catus [14] = assay: Compound was tested for percentage decrease in mean arterial blood pressure at 100 mg/kg in anaesthetized cat (resting mean arterial pressure (mmHg)); format: functional, Artery; procedure, shortened: as §2
Felis catus [15] = assay: Sympathetic neuronal inhibiting activity in anaesthetized cat 30 at mg/kg; 0.12-0.33; format: functional; settings: Sympathetic neuron, read-out: ID50 (the source's name); procedure, shortened: as §1
Felis catus [16] = assay: Potency relative to apomorphine at 30 mg/kg in anaesthetized cat; format: functional
Felis catus [17] = assay: Compound was tested for percentage decrease in heart rate at 100 mg/kg in anaesthetized cat; format: functional; procedure, shortened: as §2
Felis catus [18] = assay: Compound was tested for percentage decrease in mean arterial blood pressure at 100 mg/kg in anaesthetized cat; format: functional, Artery; procedure, shortened: as §2
Felis catus [19] = assay: Sympathetic neuronal inhibiting activity in anaesthetized cat at 30 mg/kg; format: functional; settings: Sympathetic neuron, read-out: ID50 (the source's name); procedure, shortened: as §1
Felis catus [20] = assay: Compound was tested for inhibitory effect reversed by haloperidol (100 ug/kg) at 3 mg/kg in anaesthetized cat; yes; format: functional, organism-based; design: dose 3 mg/kg
Procedure, shortened: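 Pentobarbital sodium (30 mg/kg) anaesthetised cats; arterial pressure recorded from the right femoral artery. Postganglionic cardioaccelerator nerve stimulated at 2 Hz with 5 ms pulses at supramaximal voltage, in 20-30 s trains. After stable controls, compound was given iv in doses spaced at 0.48 log intervals. Haloperidol (100 μg/kg iv) was then given and inhibition of nerve-evoked tachycardia redetermined.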

Felis catus [21] = assay: Compound was tested for percentage increase in mean arterial blood pressure at 10 mg/kg in anaesthetized cat; format: functional, Artery; procedure, shortened: as §2
Felis catus [22] = assay: Compound was tested for percentage increase in mean arterial blood pressure at 3 mg/kg in anaesthetized cat; format: functional, Artery; procedure, shortened: as §2
Felis catus [23] = assay: Compound was tested for neuronal inhibition of postganglionic cardio accelerator nerve stimulation in anaesthetized cat at 2 Hz frequency at 10 mg/kg; format: functional; settings: Heart; procedure, shortened: as §1
Felis catus [24] = assay: Compound was tested for neuronal inhibition of postganglionic cardio accelerator nerve stimulation in anaesthetized cat at 2 Hz frequency at 3 mg/kg; format: functional; settings: Heart; procedure, shortened: as §1
Felis catus [25] = assay: Compound was tested for percentage decrease in mean arterial blood pressure at 3 mg/kg in anaesthetized cat; format: functional, Artery; procedure, shortened: as §2
Felis catus [26] = assay: Potency relative to apomorphine at 3 mg/kg in anaesthetized cat; format: functional
Felis catus [27] = assay: Compound was tested for percentage decrease in heart rate at 10 mg/kg in anaesthetized cat; format: functional; procedure, shortened: as §2
Felis catus [28] = assay: Compound was tested for percentage decrease in heart rate at 3 mg/kg in anaesthetized cat; format: functional; procedure, shortened: as §2
Felis catus [29] = assay: Compound was tested for percentage decrease in mean arterial blood pressure at 10 mg/kg in anaesthetized cat (resting mean arterial pressure (mmHg)); format: functional, Artery; procedure, shortened: as §2
Felis catus [30] = assay: Sympathetic neuronal inhibiting activity in anaesthetized cat 3 at mg/kg; format: functional; settings: Sympathetic neuron, read-out: ID50 (the source's name); procedure, shortened: as §1

`CNCCc1cccc2[nH]ccc12` was tested, and the Inhibitory effect (Felis catus [1]) was “Yes”, the Increase (Felis catus [2]) was 16% and the Increase (Felis catus [3]) was 41%. For the same compound, the Increase (Felis catus [4]) was 6%, the inhibition in vivo at 100 mg/kg (Felis catus [5]) was 60% and the inhibition in vivo at 300 mg/kg (Felis catus [6]) was 77%. For the same compound, the inhibition in vivo at 30 mg/kg (Felis catus [7]) was 29%, the Decrease (Felis catus [8]) was 10% and the Decrease (Felis catus [9]) was 11%. It also gave a Ratio (Felis catus [10]) of 0.14, a Decrease (Felis catus [11]) of 12% and a Decrease (Felis catus [12]) of 10%. For the same compound, the Decrease (Felis catus [13]) was 7%, the Decrease (Felis catus [14]) was 18% and the ED50 (Felis catus [15]) was 0.22 µmol/kg.
For `CN1C[C@H](CC#N)C[C@@H]2c3cccc4[nH]c(Cl)c(c34)C[C@H]21` [LERGOTRILE], the Inhibitory effect (Felis catus [1]) was “Yes”, the inhibition in vivo at 100 mg/kg (Felis catus [5]) was 57% and the inhibition in vivo at 300 mg/kg (Felis catus [6]) was 69%. The inhibition in vivo at 30 mg/kg (Felis catus [7]) was 21%, the Decrease (Felis catus [8]) was 38% and the Decrease (Felis catus [9]) was 22%. The Ratio (Felis catus [16]) was 0.08, the Decrease (Felis catus [17]) was 10% and the Decrease (Felis catus [12]) was 12%. For the same compound, the Decrease (Felis catus [13]) was 11%, the Decrease (Felis catus [18]) was 34% and the ED50 (Felis catus [19]) was 0.27 µmol/kg.
`CCCN1C[C@H](CSC)C[C@@H]2c3cccc4[nH]cc(c34)C[C@H]21` [PERGOLIDE] was tested, and the Inhibitory effect (Felis catus [20]) was “Active”, the Increase (Felis catus [21]) was 15% and the Increase (Felis catus [4]) was 52%. The Increase (Felis catus [22]) was 5%, the inhibition in vivo at 10 mg/kg (Felis catus [23]) was 59% and the inhibition in vivo at 30 mg/kg (Felis catus [7]) was 80%. For the same compound, the inhibition in vivo at 3 mg/kg (Felis catus [24]) was 23%, the Decrease (Felis catus [9]) was 6% and the Decrease (Felis catus [25]) was 5%. For the same compound, the Ratio (Felis catus [26]) was 1.13, the Decrease (Felis catus [27]) was 59% and the Decrease (Felis catus [13]) was 80%. For the same compound, the Decrease (Felis catus [28]) was 23%, the Decrease (Felis catus [29]) was 8% and the ED50 (Felis catus [30]) was 0.02 µmol/kg.
